Laboratory results from ChEMBL document CHEMBL2331542, “Synthesis and in vitro antibacterial activity of quinolone/naphthyridone derivatives containing 3-alkoxyimino-4-(methyl)aminopiperidine scaffolds” (2013).
Values after ≈ are worked out from the molar mass of the structure shown.

Key:
Format in all cases: functional
Escherichia coli [1] = assay: Antibacterial activity against extended-spectrum beta-lactamase-producing Escherichia coli isolate 12-4
Outline: (§1)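 MIC determined in vitro by a standard technique and defined as the lowest compound concentration giving complete inhibition of bacterial growth. The Gram-positive and Gram-negative panels were tested alongside gemifloxacin, levofloxacin and ciprofloxacin reference drugs.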

Escherichia coli [2] = assay: Antibacterial activity against extended-spectrum beta-lactamase-producing Escherichia coli isolate 12-2; outline: as §1
Escherichia coli [3] = assay: Antibacterial activity against extended-spectrum beta-lactamase-producing Escherichia coli isolate 12-1; outline: as §1
Escherichia coli [4] = assay: Antibacterial activity against Escherichia coli isolate 12-5; outline: as §1
Escherichia coli [5] = assay: Antibacterial activity against Escherichia coli isolate 12-4; outline: as §1
Escherichia coli [6] = assay: Antibacterial activity against Escherichia coli isolate 12-1; outline: as §1
Escherichia coli [7] = assay: Antibacterial activity against Escherichia coli ATCC 25922; outline: as §1
Streptococcus pneumoniae [8] = assay: Antibacterial activity against Streptococcus pneumoniae isolate 12-5; outline: as §1
Streptococcus pneumoniae [9] = assay: Antibacterial activity against Streptococcus pneumoniae isolate 12-2; outline: as §1
[10] = test system: Staphylococcus epidermidis; assay: Antibacterial activity against methicillin-resistant Staphylococcus epidermidis isolate 12-35
Outline: (§2)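 MIC determined in vitro by standard techniques, defined as the lowest compound concentration giving complete inhibition of bacterial growth. Gemifloxacin, levofloxacin and ciprofloxacin were tested alongside as reference drugs.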

[11] = test system: Staphylococcus epidermidis; assay: Antibacterial activity against methicillin-resistant Staphylococcus epidermidis isolate 12-33; outline: as §2
[12] = test system: Staphylococcus epidermidis; assay: Antibacterial activity against methicillin-resistant Staphylococcus epidermidis isolate 12-5; outline: as §2
[13] = test system: Staphylococcus epidermidis; assay: Antibacterial activity against methicillin-sensitive Staphylococcus epidermidis isolate 12-3; outline: as §1
[14] = test system: Staphylococcus epidermidis; assay: Antibacterial activity against methicillin-sensitive Staphylococcus epidermidis isolate 12-2; outline: as §1
[15] = test system: Staphylococcus epidermidis; assay: Antibacterial activity against methicillin-sensitive Staphylococcus epidermidis isolate 12-1; outline: as §1
Staphylococcus aureus [16] = assay: Antibacterial activity against methicillin-resistant Staphylococcus aureus isolate 12-15; outline: as §2
Staphylococcus aureus [17] = assay: Antibacterial activity against methicillin-resistant Staphylococcus aureus isolate 12-13; outline: as §2
Staphylococcus aureus [18] = assay: Antibacterial activity against methicillin-resistant Staphylococcus aureus isolate 12-3; outline: as §2
Staphylococcus aureus [19] = assay: Antibacterial activity against methicillin-sensitive Staphylococcus aureus isolate 12-10; outline: as §1
Staphylococcus aureus [20] = assay: Antibacterial activity against methicillin-sensitive Staphylococcus aureus isolate 12-7; outline: as §1
Staphylococcus aureus [21] = assay: Antibacterial activity against methicillin-sensitive Staphylococcus aureus isolate 12-6; outline: as §1
Staphylococcus aureus [22] = assay: Antibacterial activity against Staphylococcus aureus […]; outline: as §1
Pseudomonas aeruginosa [23] = assay: Antibacterial activity against Pseudomonas aeruginosa isolate 12-2; outline: as §1
Pseudomonas aeruginosa [24] = assay: Antibacterial activity against Pseudomonas aeruginosa isolate 12-1; outline: as §1
Pseudomonas aeruginosa [25] = assay: Antibacterial activity against Pseudomonas aeruginosa ATCC 27853; outline: as §1
Klebsiella pneumoniae [26] = assay: Antibacterial activity against extended-spectrum beta-lactamase-producing Klebsiella pneumoniae isolate 12-4; outline: as §1
Klebsiella pneumoniae [27] = assay: Antibacterial activity against extended-spectrum beta-lactamase-producing Klebsiella pneumoniae isolate 12-2; outline: as §1
Klebsiella pneumoniae [28] = assay: Antibacterial activity against extended-spectrum beta-lactamase-producing Klebsiella pneumoniae isolate 12-1; outline: as §1
Klebsiella pneumoniae [29] = assay: Antibacterial activity against Klebsiella pneumoniae isolate 12-4; outline: as §1
Klebsiella pneumoniae [30] = assay: Antibacterial activity against Klebsiella pneumoniae isolate 12-2; outline: as §1
Klebsiella pneumoniae [31] = assay: Antibacterial activity against Klebsiella pneumoniae isolate 12-1; outline: as §1

SMILES | MIC (Escherichia coli [1]) | MIC (Escherichia coli [2]) | MIC (Escherichia coli [3]) | MIC (Escherichia coli [4]) | MIC (Escherichia coli [5]) | MIC (Escherichia coli [6]) | MIC (Escherichia coli [7]) | MIC (Streptococcus pneumoniae [8]) | MIC (Streptococcus pneumoniae [9]) | MIC [10] | MIC [11] | MIC [12] | MIC [13] | MIC [14] | MIC [15] | MIC (Staphylococcus aureus [16]) | MIC (Staphylococcus aureus [17]) | MIC (Staphylococcus aureus [18]) | MIC (Staphylococcus aureus [19]) | MIC (Staphylococcus aureus [20]) | other results
CNC1CCN(c2c(F)cc3c(=O)c(C(=O)O)cn(C4CC4)c3c2F)C/C1=N\OC (stereo not given) | 128 µg/mL (≈ 304 µM) | > 128 µg/mL | > 128 µg/mL | > 128 µg/mL | > 128 µg/mL | 2 µg/mL (≈ 4.76 µM) | 0.03 µg/mL (≈ 0.0714 µM) | 0.06 µg/mL (≈ 0.143 µM) | 0.06 µg/mL (≈ 0.143 µM) | 0.015 µg/mL (≈ 0.0357 µM) | < 0.008 µg/mL | 0.015 µg/mL (≈ 0.0357 µM) | 0.25 µg/mL (≈ 0.595 µM) | 0.5 µg/mL (≈ 1.19 µM) | 0.25 µg/mL (≈ 0.595 µM) | 0.06 µg/mL (≈ 0.143 µM) | 0.06 µg/mL (≈ 0.143 µM) | 0.06 µg/mL (≈ 0.143 µM) | 0.03 µg/mL (≈ 0.0714 µM) | 0.06 µg/mL (≈ 0.143 µM) | MIC (Staphylococcus aureus [21]): 0.03 µg/mL (≈ 0.0714 µM); MIC (Staphylococcus aureus [22]): 0.25 µg/mL (≈ 0.595 µM); MIC (Pseudomonas aeruginosa [23]): 8 µg/mL (≈ 19 µM); MIC (Pseudomonas aeruginosa [24]): 8 µg/mL (≈ 19 µM); MIC (Pseudomonas aeruginosa [25]): 4 µg/mL (≈ 9.51 µM); MIC (Klebsiella pneumoniae [26]): 0.5 µg/mL (≈ 1.19 µM); MIC (Klebsiella pneumoniae [27]): 8 µg/mL (≈ 19 µM); MIC (Klebsiella pneumoniae [28]): 8 µg/mL (≈ 19 µM); MIC (Klebsiella pneumoniae [29]): 0.5 µg/mL (≈ 1.19 µM); MIC (Klebsiella pneumoniae [30]): 0.5 µg/mL (≈ 1.19 µM); MIC (Klebsiella pneumoniae [31]): 0.5 µg/mL (≈ 1.19 µM)
CNC1CCN(c2nc3c(cc2F)c(=O)c(C(=O)O)cn3-c2ccc(F)cc2F)C/C1=N\OC (stereo not given) | 32 µg/mL (≈ 67.3 µM) | > 128 µg/mL | > 128 µg/mL | > 128 µg/mL | > 128 µg/mL | 8 µg/mL (≈ 16.8 µM) | 0.125 µg/mL (≈ 0.263 µM) | 0.06 µg/mL (≈ 0.126 µM) | 0.06 µg/mL (≈ 0.126 µM) | 0.015 µg/mL (≈ 0.0316 µM) | 0.015 µg/mL (≈ 0.0316 µM) | 0.015 µg/mL (≈ 0.0316 µM) | 0.125 µg/mL (≈ 0.263 µM) | 0.5 µg/mL (≈ 1.05 µM) | 0.125 µg/mL (≈ 0.263 µM) | 0.03 µg/mL (≈ 0.0631 µM) | 0.03 µg/mL (≈ 0.0631 µM) | 0.03 µg/mL (≈ 0.0631 µM) | 0.03 µg/mL (≈ 0.0631 µM) | 0.06 µg/mL (≈ 0.126 µM) | MIC (Staphylococcus aureus [21]): 0.03 µg/mL (≈ 0.0631 µM); MIC (Staphylococcus aureus [22]): 0.125 µg/mL (≈ 0.263 µM); MIC (Pseudomonas aeruginosa [23]): 8 µg/mL (≈ 16.8 µM); MIC (Pseudomonas aeruginosa [24]): 4 µg/mL (≈ 8.41 µM); MIC (Pseudomonas aeruginosa [25]): 8 µg/mL (≈ 16.8 µM); MIC (Klebsiella pneumoniae [26]): 1 µg/mL (≈ 2.1 µM); MIC (Klebsiella pneumoniae [27]): 32 µg/mL (≈ 67.3 µM); MIC (Klebsiella pneumoniae [28]): 64 µg/mL (≈ 135 µM); MIC (Klebsiella pneumoniae [29]): 1 µg/mL (≈ 2.1 µM); MIC (Klebsiella pneumoniae [30]): 1 µg/mL (≈ 2.1 µM); MIC (Klebsiella pneumoniae [31]): 1 µg/mL (≈ 2.1 µM)
CNC1CCN(c2ccc3c(=O)c(C(=O)O)cn(C4CC4)c3n2)C/C1=N\OC (stereo not given) | 64 µg/mL (≈ 166 µM) | 128 µg/mL (≈ 332 µM) | > 128 µg/mL | > 128 µg/mL | > 128 µg/mL | 64 µg/mL (≈ 166 µM) | 0.5 µg/mL (≈ 1.3 µM) | 4 µg/mL (≈ 10.4 µM) | 4 µg/mL (≈ 10.4 µM) | 2 µg/mL (≈ 5.19 µM) | 4 µg/mL (≈ 10.4 µM) | 2 µg/mL (≈ 5.19 µM) | 8 µg/mL (≈ 20.8 µM) | 16 µg/mL (≈ 41.5 µM) | 8 µg/mL (≈ 20.8 µM) | 4 µg/mL (≈ 10.4 µM) | 4 µg/mL (≈ 10.4 µM) | 4 µg/mL (≈ 10.4 µM) | 2 µg/mL (≈ 5.19 µM) | 4 µg/mL (≈ 10.4 µM) | MIC (Staphylococcus aureus [21]): 2 µg/mL (≈ 5.19 µM); MIC (Staphylococcus aureus [22]): 0.5 µg/mL (≈ 1.3 µM); MIC (Pseudomonas aeruginosa [23]): 8 µg/mL (≈ 20.8 µM); MIC (Pseudomonas aeruginosa [24]): 16 µg/mL (≈ 41.5 µM); MIC (Pseudomonas aeruginosa [25]): 8 µg/mL (≈ 20.8 µM); MIC (Klebsiella pneumoniae [26]): 2 µg/mL (≈ 5.19 µM); MIC (Klebsiella pneumoniae [27]): > 128 µg/mL; MIC (Klebsiella pneumoniae [28]): 128 µg/mL (≈ 332 µM); MIC (Klebsiella pneumoniae [29]): 2 µg/mL (≈ 5.19 µM); MIC (Klebsiella pneumoniae [30]): 2 µg/mL (≈ 5.19 µM); MIC (Klebsiella pneumoniae [31]): 2 µg/mL (≈ 5.19 µM)
CCn1cc(C(=O)O)c(=O)c2cc(F)c(N3CCC(NC)/C(=N/OC)C3)c(F)c21 (stereo not given) | 128 µg/mL (≈ 313 µM) | > 128 µg/mL | > 128 µg/mL | > 128 µg/mL | > 128 µg/mL | 8 µg/mL (≈ 19.6 µM) | 0.5 µg/mL (≈ 1.22 µM) | 1 µg/mL (≈ 2.45 µM) | 1 µg/mL (≈ 2.45 µM) | 0.5 µg/mL (≈ 1.22 µM) | 8 µg/mL (≈ 19.6 µM) | 0.5 µg/mL (≈ 1.22 µM) | 0.5 µg/mL (≈ 1.22 µM) | 16 µg/mL (≈ 39.2 µM) | 0.5 µg/mL (≈ 1.22 µM) | 1 µg/mL (≈ 2.45 µM) | 1 µg/mL (≈ 2.45 µM) | 1 µg/mL (≈ 2.45 µM) | 0.5 µg/mL (≈ 1.22 µM) | 1 µg/mL (≈ 2.45 µM) | MIC (Staphylococcus aureus [21]): 0.5 µg/mL (≈ 1.22 µM); MIC (Staphylococcus aureus [22]): 0.125 µg/mL (≈ 0.306 µM); MIC (Pseudomonas aeruginosa [23]): 8 µg/mL (≈ 19.6 µM); MIC (Pseudomonas aeruginosa [24]): 8 µg/mL (≈ 19.6 µM); MIC (Pseudomonas aeruginosa [25]): 8 µg/mL (≈ 19.6 µM); MIC (Klebsiella pneumoniae [26]): 1 µg/mL (≈ 2.45 µM); MIC (Klebsiella pneumoniae [27]): 32 µg/mL (≈ 78.4 µM); MIC (Klebsiella pneumoniae [28]): 16 µg/mL (≈ 39.2 µM); MIC (Klebsiella pneumoniae [29]): 1 µg/mL (≈ 2.45 µM); MIC (Klebsiella pneumoniae [30]): 4 µg/mL (≈ 9.79 µM); MIC (Klebsiella pneumoniae [31]): 4 µg/mL (≈ 9.79 µM)
CCO/N=C1\CN(c2c(F)cc3c(=O)c(C(=O)O)cn(C4CC4)c3c2OC)CCC1NC (stereo not given) | 32 µg/mL (≈ 71.7 µM) | > 128 µg/mL | > 128 µg/mL | > 128 µg/mL | > 128 µg/mL | 8 µg/mL (≈ 17.9 µM) | 16 µg/mL (≈ 35.8 µM) | 1 µg/mL (≈ 2.24 µM) | 0.25 µg/mL (≈ 0.56 µM) | 1 µg/mL (≈ 2.24 µM) | 1 µg/mL (≈ 2.24 µM) | 1 µg/mL (≈ 2.24 µM) | 0.5 µg/mL (≈ 1.12 µM) | 1 µg/mL (≈ 2.24 µM) | 0.5 µg/mL (≈ 1.12 µM) | 0.25 µg/mL (≈ 0.56 µM) | 0.25 µg/mL (≈ 0.56 µM) | 0.25 µg/mL (≈ 0.56 µM) | 0.125 µg/mL (≈ 0.28 µM) | 32 µg/mL (≈ 71.7 µM) | MIC (Staphylococcus aureus [21]): 0.25 µg/mL (≈ 0.56 µM); MIC (Staphylococcus aureus [22]): 0.125 µg/mL (≈ 0.28 µM); MIC (Pseudomonas aeruginosa [23]): 16 µg/mL (≈ 35.8 µM); MIC (Pseudomonas aeruginosa [24]): 16 µg/mL (≈ 35.8 µM); MIC (Pseudomonas aeruginosa [25]): 16 µg/mL (≈ 35.8 µM); MIC (Klebsiella pneumoniae [26]): > 128 µg/mL; MIC (Klebsiella pneumoniae [27]): 32 µg/mL (≈ 71.7 µM); MIC (Klebsiella pneumoniae [28]): 32 µg/mL (≈ 71.7 µM); MIC (Klebsiella pneumoniae [29]): 2 µg/mL (≈ 4.48 µM); MIC (Klebsiella pneumoniae [30]): 4 µg/mL (≈ 8.96 µM); MIC (Klebsiella pneumoniae [31]): 4 µg/mL (≈ 8.96 µM)
